Consider one compound from ChEMBL document CHEMBL4342526, “Exploration of the Structural Space in 4(3H)-Quinazolinone Antibacterials” (J Med Chem, 2020).

Data set [1] concerns Staphylococcus aureus. Briefly: Antibacterial activity against Staphylococcus aureus ATCC 29213 measured after 16 to 20 hrs in presence of bovine serum albumin by microdilution method. The format is functional. The gist of the method:
(§1)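 S. aureus ATCC29213 MIC was run by CLSI microdilution in cation-adjusted Mueller–Hinton broth plus 2% NaCl, with and without 0.5% bovine serum albumin. Compounds were two-fold serially diluted in triplicate, inoculum was 5 × 10^5 CFU/mL, and plates were incubated at 37 °C for 16–20 h. The endpoint was the lowest concentration with no visible growth.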
(Broth dilution looks for growth in wells or tubes with falling amounts of substance.)

The subject of data set [2] is Staphylococcus aureus. Briefly: Selectivity ratio of MIC for Staphylococcus aureus ATCC 29213 in presence of bovine serum albumin to MIC for Staphylococcus aureus ATCC 29213 in absence of bovine serum albumin. It counts as functional. The gist of the method: as §1
For data set [3], the system named is Staphylococcus epidermidis. Put plainly: Antibacterial activity against Staphylococcus epidermidis ATCC 35547 measured after 16 to 20 hrs by microdilution method. It counts as functional. The gist of the method:
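CLSI broth microdilution; two-fold serial compound dilutions in triplicate in cation-adjusted Mueller–Hinton broth with 2% NaCl, inoculum 5 × 10^5 CFU/mL; 37 °C for 16–20 h; MIC = lowest concentration with no visible growth.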

A further data set deals with Bacillus cereus. Put plainly: Antibacterial activity against Bacillus cereus ATCC 13061 measured after 16 to 20 hrs by microdilution method. It counts as functional. Summed up:
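CLSI broth microdilution: two-fold serial dilutions in triplicate in cation-adjusted Mueller–Hinton broth with 2% NaCl, inoculum 5 × 10^5 CFU/mL, incubated at 37 °C for 16–20 h. MIC is the lowest concentration preventing visible growth.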

A short description of data set [4]: AUC (0 to last) in ICR mouse at 10 mg/kg, iv by UV-UPLC analysis. It counts as ADME, organism-based. Details: dose 10 mg/kg, time 0 - last, route intravenous. Conditions: in vivo. Summed up: (§2)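 Female ICR mice, 6–8 weeks old, 20–25 g. Each received 50 μL by tail-vein injection (5 or 10 mg/kg) of a filter-sterilized 2 or 4 mg/mL solution in 20% DMSO/10% Tween-80/70% water. Terminal blood was collected and plasma harvested by centrifugation. Plasma was precipitated with acetonitrile containing internal standard, and the supernatant was analyzed by C18 UPLC with UV detection at 285 nm.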

Data set [5] is described as follows: AUC (0 to infinity) in ICR mouse at 10 mg/kg, iv by UV-UPLC analysis. The format is ADME, organism-based. More on the design: dose 10 mg/kg, time infinity, route intravenous. Conditions: in vivo. Summed up:
as §2

Data set [6] is described as follows: Elimination half life in ICR mouse at 10 mg/kg, iv by UV-UPLC analysis. Conditions: in vivo. It counts as ADME, organism-based. The gist of the method: as §2
Data set [7] can be described thus: Volume of distribution in ICR mouse at 10 mg/kg, iv by UV-UPLC analysis. Conditions: in vivo. It counts as ADME, organism-based. The gist of the method:
as §2

Data set [8] can be described thus: AUC (0 to last) in ICR mouse at 10 mg/kg, po administered via gavage by UV-UPLC analysis. The format is ADME, organism-based. More on the design: dose 10 mg/kg, time 0 - last, route oral. The conditions noted are these: in vivo.
Data set [9] can be described thus: Clearance in ICR mouse at 10 mg/kg, iv by UV-UPLC analysis relative to hepatic blood flow. The format is ADME, organism-based. Conditions: in vivo. The gist of the method: as §2
The nature of data set [10]: Time at which plasma concentration stays above in vitro MIC for clindamycin/erythromycin/spectinomycin-resistant mec-positive Staphylococcus aureus NRS70 in ICR mouse at 10 mg/kg, iv. The format is ADME, organism-based. The conditions noted are these: in vivo. The gist of the method:
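Female ICR mice given single iv tail-vein dose (50 μL of 2 or 4 mg/mL in 20% DMSO/10% Tween-80/70% water); terminal blood at 5, 40 min, 2, 4, 8 h, n = 2 per time point; plasma acetonitrile-precipitated with internal standard, UPLC-UV 285 nm on C18; time above MIC read from concentration profile.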

The subject of data set [11] is Staphylococcus aureus. Put plainly: […] activity against clindamycin/erythromycin/spectinomycin-resistant mec-positive Staphylococcus aureus NRS70 incubated for 16 to 20 hrs followed by re-plating on agar plate. The format is functional. Conditions: read-out: MBC99.9.
Data set [12] concerns Staphylococcus aureus. Briefly: Bacteriostatic activity against clindamycin/erythromycin/spectinomycin-resistant mec-positive Staphylococcus aureus NRS70 assessed as log reduction in bacterial count at 0.5 to 16 times MIC by time-kill assay. It counts as functional.
In data set [13] the target is T1, MecA (Staphylococcus aureus) (UniProt Q7DHH4).
T1 sequence (whole entry): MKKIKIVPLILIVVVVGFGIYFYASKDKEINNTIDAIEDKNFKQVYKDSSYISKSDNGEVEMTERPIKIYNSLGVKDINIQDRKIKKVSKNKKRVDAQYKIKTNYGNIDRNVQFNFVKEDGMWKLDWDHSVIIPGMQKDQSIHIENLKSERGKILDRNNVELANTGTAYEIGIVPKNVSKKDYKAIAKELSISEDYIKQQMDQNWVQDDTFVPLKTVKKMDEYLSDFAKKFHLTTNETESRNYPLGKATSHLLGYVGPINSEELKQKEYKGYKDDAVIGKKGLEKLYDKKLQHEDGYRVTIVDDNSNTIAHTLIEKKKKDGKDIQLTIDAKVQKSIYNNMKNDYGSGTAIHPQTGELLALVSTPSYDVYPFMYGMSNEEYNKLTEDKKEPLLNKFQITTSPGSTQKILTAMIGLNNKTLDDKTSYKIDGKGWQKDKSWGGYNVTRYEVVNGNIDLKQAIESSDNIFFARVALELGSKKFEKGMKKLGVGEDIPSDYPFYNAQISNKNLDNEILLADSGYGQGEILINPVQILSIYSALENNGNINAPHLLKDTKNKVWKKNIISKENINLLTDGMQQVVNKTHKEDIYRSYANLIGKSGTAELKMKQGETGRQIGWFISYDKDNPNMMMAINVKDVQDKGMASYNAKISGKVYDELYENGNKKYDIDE
Briefly: Binding affinity to PBP2a in clindamycin/erythromycin/spectinomycin-resistant mec-positive Staphylococcus aureus NRS70 assessed potentiation of piperacillin and tazobactam-induced bactericidal activity by measuring log reduction in bacterial count at 0.5 times MIC measured after 24 hrs by time-kill assay.

In data set [14] the test system is Staphylococcus aureus. Briefly: Bactericidal activity against methicillin resistant Staphylococcus aureus NRS70 infected in ICR mouse model of neutropenic thigh infection assessed as log reduction in bacterial count in thigh at 20 mg/kg, sc administered at 8 hrs interval for 3 times starting from 1 hr post infection and measured 24 hrs post infection. It counts as functional. The gist of the method: (§3)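 Female ICR mice (6–8 weeks, 20–25 g) made neutropenic with cyclophosphamide 200 mg/kg ip at 4 and 1 days pre-infection; 0.1 mL NRS70 at 1 × 10^6 CFU/mL in brain heart infusion injected into right thigh; drug in 10% DMSO/90% water sc every 8 h ×3 from 1 h post-infection; thigh CFU counted at 24 h; n = 8/group; mean ± SEM, one-way ANOVA with Tukey test.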

Data set [15] deals with Staphylococcus aureus. Put plainly: Bactericidal activity against methicillin resistant Staphylococcus aureus NRS70 infected in ICR mouse model of neutropenic thigh infection assessed as log reduction in bacterial count in thigh at 40 mg/kg, sc administered at 8 hrs interval for 3 times starting from 1 hr post infection and measured 24 hrs post infection. It counts as functional. The gist of the method: as §3

The subject of data set [16] is Staphylococcus aureus. Briefly: Potentiation of piperacillin and tazobactam-induced bactericidal activity against methicillin resistant Staphylococcus aureus NRS70 infected in ICR mouse model of neutropenic thigh infection assessed as log reduction in bacterial count in thigh at 40 mg/kg, sc administered at 8 hrs interval for 3 times starting from 1 hr post infection and measured 24 hrs post infection. The format is functional. The gist of the method:
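Neutropenic ICR mouse thigh model as above (cyclophosphamide 200 mg/kg ip days −4 and −1; NRS70 1 × 10^6 CFU/mL, 0.1 mL im right thigh); compound given with piperacillin 12 mg/kg plus tazobactam 1.5 mg/kg, sc in 10% DMSO/90% water every 8 h ×3 from 1 h; thigh CFU at 24 h; n = 8; mean ± SEM, ANOVA/Tukey.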

≈ marks a conversion by molar mass, not a printed value.

Turning to `N#Cc1ccc(/C=C/c2nc3ccccc3c(=O)n2-c2cc(C(=O)O)ccc2F)cc1`, the MIC in the data set with Staphylococcus aureus [1] is 2 µg/mL; in data set [3] it was 0.25 µg/mL (≈ 0.608 µM); in the data set with Bacillus cereus it was > 128 µg/mL. In addition, the selectivity ratio result in the data set on Staphylococcus aureus [2] is recorded as “<=4”. Moreover, the AUClast was found to be 1290 µg·min/mL in data set [4] and 840 µg·min/mL in data set [8]. This compound also had an AUC(0-inf) in data set [5] of 22000 ng·h/mL. The “beta t1/2” value in data set [6] came to 13.7 h. In [7], this compound displayed a Vd of 0.19 L/kg. Also, the CL in data set [9] was < 10%. The “T>MIC” value in [10] turned out to be 4 h. Moreover, in the data set on Staphylococcus aureus [11], the MBC is > 128 µg/mL. Further, the “log(activity)” value is <3 with Staphylococcus aureus [12]; > 3 in [13]; 0.47 with Staphylococcus aureus [14]; 0.78 with Staphylococcus aureus [15]; 1.33 in the data set with Staphylococcus aureus [16].

What is called MIC is the lowest concentration found to suppress growth. By AUC(0-inf) is commonly meant total exposure, with the tail of the curve extrapolated. A lower AUC(0-inf) goes with low exposure. In general, Vd refers to the apparent volume that relates the amount in the body to the concentration in plasma or blood. Higher therefore signals wide distribution into tissue.
